What was measured:
Format in all cases: functional
[1] = DPPH radical scavenging activity at 40 uM after 30 mins by spectrophotometric assay
In short: (§1)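 Compounds added to ethanolic DPPH radical solution (100 µM final). Mixtures were vortexed, then kept 30 min at 25 °C in a water bath in the dark. Remaining DPPH was read by absorbance at 517 nm. Scavenging = (A without compound − A with compound)/A without compound × 100. Means with SD from three independent experiments; column differences tested at p < 0.05.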

[2] = DPPH radical scavenging activity at 20 uM after 30 mins by spectrophotometric assay; in short: as §1
[3] = DPPH radical scavenging activity at 10 uM after 30 mins by spectrophotometric assay; in short: as §1
[4] = DPPH radical scavenging activity at 80 uM after 30 mins by spectrophotometric assay; in short: as §1
[5] = DPPH radical scavenging activity at 2.5 uM after 30 mins by spectrophotometric assay; in short: as §1
[6] = DPPH radical scavenging activity at 5 uM after 30 mins by spectrophotometric assay; in short: as §1

COc1cc(CC(CO)O[C@@H]2O[C@H](COC(=O)c3cc(O)c(O)c(O)c3)[C@@H](O)[C@H](O)[C@H]2O)ccc1O (mixture of isomers)
Activity [1]: 95.3%
Activity [2]: 92.4%
Activity [3]: 56.9%
Activity [4]: 95.6%
Activity [5]: 17.7%
Activity [6]: 33.1%

CC1=CC[C@@H](C(C)(C)O[C@@H]2O[C@H](COC(=O)c3cc(O)c(O)c(O)c3)[C@@H](O)[C@H](O)[C@H]2O)CC1
Activity [1]: 95.4%
Activity [2]: 88.9%
Activity [3]: 48.4%
Activity [4]: 95.4%
Activity [5]: 14.8%
Activity [6]: 26.2%

O=C(O)c1cc(O)c(O)c(O)c1
Activity [1]: 94.8%
Activity [2]: 86.8%
Activity [3]: 61.6%
Activity [4]: 95.7%
Activity [5]: 19%
Activity [6]: 34.9%

Cc1c(C)c2c(c(C)c1O)CC[C@@](C)(CCC[C@H](C)CCC[C@H](C)CCCC(C)C)O2
Activity [1]: 95.7%
Activity [2]: 48.8%
Activity [3]: 23.4%
Activity [4]: 95.8%
Activity [5]: 8.3%
Activity [6]: 14%

CC1=CC[C@H](C(C)(C)O[C@@H]2O[C@H](COC(=O)c3cc(O)c(O)c(O)c3)[C@@H](O)[C@H](O)[C@H]2O)CC1
Activity [1]: 95.3%
Activity [2]: 90.1%
Activity [3]: 46.2%
Activity [4]: 95.3%
Activity [5]: 12.9%
Activity [6]: 24.5%

C=CCc1ccc(O[C@@H]2O[C@H](COC(=O)c3cc(O)c(O)c(O)c3)[C@@H](O)[C@H](O)[C@H]2O)c(OC)c1
Activity [1]: 95.2%
Activity [2]: 95.2%
Activity [3]: 60.9%
Activity [4]: 95.7%
Activity [5]: 15%
Activity [6]: 31.7%

Cc1cc(C(C)(C)C)c(O)c(C(C)(C)C)c1
Activity [1]: 47.5%
Activity [2]: 28.6%
Activity [3]: 16.7%
Activity [4]: 68%
Activity [5]: 6.3%
Activity [6]: 11.8%

C=CCc1cc(OC)c(O)c(O[C@@H]2O[C@H](COC(=O)c3cc(O)c(O)c(O)c3)[C@@H](O)[C@H](O)[C@H]2O)c1
Activity [1]: 95.7%
Activity [2]: 91.2%
Activity [3]: 53.6%
Activity [4]: 95.8%
Activity [5]: 12.2%
Activity [6]: 26.8%

— ChEMBL document CHEMBL1142621, “Galloylglucosides from berries of Pimenta dioica” (J Nat Prod, 2000)
